Reference: ChEMBL document CHEMBL1158036, “Steroidal saponins from Solanum nigrum” (J Nat Prod, 2006)

Tests used:
SF-268 = assay: Cytotoxicity against human SF-268 after 48 hrs by MTT assay; assay type: functional, cell-based; conditions: for IC50: SF-268, 48 h
Outline: (§1)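 Cells grown in RPMI 1640 with 10% FBS, trypsinized at 70% confluence; 1.0 × 10^4 cells per well cultured 24 h before treatment. Compounds at 100-3.125 µM, vehicle 0.1% DMSO, 48 h exposure; MTT read at 570 nm. IC50 where 100 × (C − T)/(C − B) = 50, derived by LOGIT method; mean ± SD of three independent experiments.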

[1] = (§2) Cytotoxicity against human Hep G2 after 48 hrs by MTT assay; assay type: functional; conditions: HepG2, 48 h; outline: as §1
NCI-H460 = assay: Cytotoxicity against human NCI-H460 after 48 hrs by MTT assay; assay type: functional, cell-based; conditions: for IC50: NCI-H460, 48 h; outline: as §1
MCF7 = assay: Cytotoxicity against human MCF7 after 48 hrs by MTT assay; assay type: functional, cell-based; conditions: for IC50: MCF7, 48 h; outline: as §1
HepG2 = assay: as §2; assay type: functional; outline: as §1

Row | Compound | IC50 (SF-268) | IC50 [1] | IC50 (NCI-H460) | IC50 (MCF7) | Activity (SF-268) | Activity (HepG2) | Activity (NCI-H460) | Activity (MCF7)
1 | CC[C@@]1(O)C(=O)OCc2c1cc1n(c2=O)Cc2cc3cc(O)ccc3nc2-1 [HYDROXYCAMPTOTHECIN] | 29.9 µM | 6.49 µM | 38.6 µM | 19.1 µM |  |  |  | 
2 | C[C@@H]1C[C@H](O)[C@@]2(OC1=O)O[C@H]1C[C@H]3[C@@H]4CC[C@H]5C[C@@H](O[C@@H]6O[C@H](CO)[C@H](O[C@@H]7O[C@H](CO)[C@@H](O)[C@H](O[C@@H]8OC[C@@H](O)[C@H](O)[C@H]8O)[C@H]7O[C@@H]7OC[C@H](O)[C@H](O)[C@H]7O)[C@H](O)[C@H]6O[C@@H]6O[C@@H](C)[C@H](O)[C@@H](O)[C@H]6O)CC[C@]5(C)[C@H]4CC[C@]3(C)[C@H]1[C@@H]2C |  |  |  |  | Not toxic | Not toxic | Not toxic | Not toxic
3 | C[C@@H]1CC[C@@]2(OC1)O[C@H]1[C@H](O)[C@H]3[C@@H]4CC[C@H]5C[C@@H](O[C@@H]6O[C@H](CO)[C@H](O[C@@H]7O[C@H](CO)[C@@H](O)[C@H](O[C@@H]8OC[C@@H](O)[C@H](O)[C@H]8O)[C@H]7O[C@@H]7O[C@H](CO)[C@@H](O)[C@H](O)[C@H]7O)[C@H](O)[C@H]6O)CC[C@]5(C)[C@H]4CC[C@]3(C)[C@H]1[C@@H]2C |  |  |  |  | Not toxic | Not toxic | Not toxic | Not toxic
4 | C[C@@H]1C[C@H](O)[C@@]2(OC1=O)O[C@H]1[C@H](O)[C@H]3[C@@H]4CC[C@H]5C[C@@H](O[C@@H]6O[C@H](CO)[C@H](O[C@@H]7O[C@H](CO)[C@@H](O)[C@H](O[C@@H]8OC[C@@H](O)[C@H](O)[C@H]8O)[C@H]7O[C@@H]7OC[C@H](O)[C@H](O)[C@H]7O)[C@H](O)[C@H]6O[C@@H]6O[C@@H](C)[C@H](O)[C@@H](O)[C@H]6O)CC[C@]5(C)[C@H]4CC[C@]3(C)[C@H]1[C@@H]2C |  |  |  |  | Not toxic | Not toxic | Not toxic | Not toxic
5 | C[C@@H]1C[C@H](O)[C@@]2(OC1=O)O[C@H]1[C@H](O)[C@H]3[C@@H]4CC[C@H]5C[C@@H](O[C@@H]6O[C@H](CO)[C@H](O[C@@H]7O[C@H](CO)[C@@H](O)[C@H](O[C@@H]8O[C@H](CO)[C@@H](O)[C@H](O)[C@H]8O)[C@H]7O[C@@H]7O[C@H](CO)[C@@H](O)[C@H](O)[C@H]7O)[C@H](O)[C@H]6O)CC[C@]5(C)[C@H]4CC[C@]3(C)[C@H]1[C@@H]2C |  |  |  |  | Not toxic | Not toxic | Not toxic | Not toxic
6 | C[C@@H]1CC[C@@]2(OC1)O[C@H]1C[C@H]3[C@@H]4CC=C5C[C@@H](O[C@@H]6O[C@H](CO)[C@@H](O[C@@H]7O[C@@H](C)[C@H](O)[C@@H](O)[C@H]7O[C@@H]7O[C@H](CO)[C@@H](O)[C@H](O)[C@H]7O)[C@H](O)[C@H]6O[C@@H]6O[C@@H](C)[C@H](O)[C@@H](O)[C@H]6O)CC[C@]5(C)[C@H]4CC[C@]3(C)[C@@]1(O)[C@@H]2C |  |  |  |  | Not toxic | Not toxic | Not toxic | Not toxic
7 | C[C@H]1CO[C@@]2(O[C@H]3C[C@H]4[C@@H]5CC[C@H]6C[C@@H](O[C@@H]7O[C@H](CO)[C@H](O[C@@H]8O[C@H](CO)[C@@H](O)[C@H](O[C@@H]9OC[C@@H](O)[C@H](O)[C@H]9O)[C@H]8O[C@@H]8O[C@H](CO)[C@@H](O)[C@H](O)[C@H]8O)[C@H](O)[C@H]7O)CC[C@]6(C)[C@H]5CC[C@]4(C)[C@H]3[C@@H]2C)[C@@H](O[C@@H]2O[C@H](CO)[C@@H](O)[C@H](O)[C@H]2O)C1 |  |  |  |  | Not toxic | Not toxic | Not toxic | Not toxic
8 | C[C@@H]1CC[C@@]2(OC1)O[C@H]1C[C@H]3[C@@H]4CC[C@H]5C[C@@H](O[C@@H]6O[C@H](CO)[C@H](O[C@@H]7O[C@H](CO)[C@@H](O)[C@H](O[C@@H]8OC[C@@H](O)[C@H](O)[C@H]8O)[C@H]7O[C@@H]7O[C@H](CO)[C@@H](O)[C@H](O)[C@H]7O)[C@H](O)[C@H]6O)CC[C@]5(C)[C@H]4CC[C@]3(C)[C@H]1[C@@H]2C [DEGALACTOTIGONIN] | 3.19 µM | 0.25 µM | 4.49 µM | 1.57 µM |  |  |  | 
